{
  "source": "ChEMBL document CHEMBL1949585",
  "about": "“Design, synthesis and evaluation of telomerase inhibitory, hTERT repressing, and anti-proliferation activities of symmetrical 1,8-disubstituted amidoanthraquinones” (Eur J Med Chem, 2012)",
  "key": {"H1299 [1]": {"system": "H1299", "assay": "Inhibition of human telomerase in H1299 cell lysate compound incubated post-telomerase extension by PCR-based telomeric repeat amplification protocol assay", "format": "cell-free", "procedure,_shortened": "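Modified TRAP assay (TRAP-M) to test for interference with Taq polymerase. Compound was added to H1299 extract reactions right after the telomerase extension step and before PCR amplification.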"}, "[2]": {"assay": "Cytotoxicity against human H1299 cells assessed as cell growth at 1 uM after 48 hrs by MTT assay", "format": "functional", "conditions": "NCI-H1299, 48 h, read-out: Activity", "procedure,_shortened": "(§1)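 H1299 non-small lung cancer cells were grown in RPMI 1640 with 10% FBS and penicillin/streptomycin at 37 °C in 5% CO2. About 2×10³ cells were seeded per well and held 24 h, then washed with PBS and given fresh medium. Compound, freshly dissolved in DMSO and diluted in complete medium, was added for 48 h. MTT was read at 550 nm after SDS/DMF lysis at 37 °C for 16 h. Values are from three experiments, untreated = 100%, ±SD.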"}, "[3]": {"assay": "Cytotoxicity against human H1299 cells assessed as cell growth at 10 uM after 48 hrs by MTT assay", "format": "functional", "conditions": "NCI-H1299, 48 h, read-out: Activity", "procedure,_shortened": "as §1"}, "[4]": {"assay": "Inhibition of human TERT expression in H1299 cells at 10 uM after 24 hrs by secreted alkaline phosphatase reporter gene assay relative to control; values are per cent of control", "conditions": "NCI-H1299"}, "[5]": {"assay": "Inhibition of human TERT expression in H1299 cells at 100 uM after 24 hrs by secreted alkaline phosphatase reporter gene assay relative to control; values are per cent of control", "conditions": "NCI-H1299"}, "[6]": {"assay": "Cytotoxicity against human H1299 cells assessed as cell growth at 100 uM after 48 hrs by MTT assay", "format": "functional", "conditions": "NCI-H1299, 48 h, read-out: Activity", "procedure,_shortened": "as §1"}, "[7]": {"assay": "(§2) Inhibition of human telomerase in H1299 cell lysate compound incubated for 5 mins prior to telomerase extension by PCR-based telomeric repeat amplification protocol assay", "format": "cell-free", "procedure,_shortened": "(§3)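 TRAP assay on telomerase-active H1299 cell extracts, with RNase A-treated extract as the negative control. Compound was preincubated with extract for 5 min at room temperature before the telomerase extension and PCR amplification. The initial screen used 10 µM, and IC50 came from a dose series.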"}, "H1299 [8]": {"system": "H1299", "assay": "as §2", "format": "cell-free", "procedure,_shortened": "as §3"}, "[9]": {"assay": "Inhibition of human TERT expression in H1299 cells at 1 uM after 24 hrs by secreted alkaline phosphatase reporter gene assay relative to control; values are per cent of control", "conditions": "NCI-H1299"}, "H1299 [10]": {"system": "H1299", "assay": "Inhibition of human telomerase in H1299 cell lysate at 10 uM by PCR-based telomeric repeat amplification protocol assay", "format": "cell-free", "procedure,_shortened": "as §3"}},
  "note": "The source made the active and inactive calls. The rule behind the calls is not given here.",
  "data": [
    {"smiles": "CC(C)NCCC(=O)Nc1cccc2c1C(=O)c1c(NC(=O)CCNC(C)C)cccc1C2=O", "values": [
      {"measurement": "inhibition", "setting": "H1299 [1]", "result": "Dose-dependent effect"},
      {"measurement": "growth at 1 µM", "setting": "[2]", "result": 101, "unit": "%"},
      {"measurement": "growth at 10 µM", "setting": "[3]", "result": 29, "unit": "%"},
      {"measurement": "level, % of control", "setting": "[4]", "result": 16, "unit": "%"},
      {"measurement": "level, % of control", "setting": "[5]", "result": 0, "unit": "%"},
      {"measurement": "growth at 100 µM", "setting": "[6]", "result": 14, "unit": "%"},
      {"measurement": "IC50", "setting": "[7]", "result": 3000, "unit": "nM"},
      {"measurement": "inhibition", "setting": "H1299 [8]", "result": "Dose-dependent effect"},
      {"measurement": "level, % of control", "setting": "[9]", "result": 106, "unit": "%"},
      {"measurement": "inhibition", "setting": "H1299 [10]", "result": "Active"}
    ]}
  ]
}
